Reference: ChEMBL document CHEMBL1135714, “New neplanocin analogues. 12. Alternative synthesis and antimalarial effect of (6'R)-6'-C-methylneplanocin A, a potent AdoHcy hydrolase inhibitor” (J Med Chem, 2002)

Experiments:
[1] = The compound was tested for survival of the ICR mice (infected with Plasmodium berghei) as a symptom indicative of toxicity on day 4, at a dose of 5 mg/kg/day; type: functional, Mus musculus
Procedure, shortened: (§1)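 P. berghei (NK 65 strain)-infected ICR mice, groups of five; compound in DMSO given intraperitoneally once daily for four consecutive days starting day 0; five infected DMSO-dosed mice as controls; survival counted on day 4 as toxicity indicator; Giemsa-stained tail blood smears, 1 × 10⁴ erythrocytes per film, for parasitemia.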

Plasmodium falciparum = experiment: In vitro antimalarial activity against Plasmodium falciparum
Plasmodium berghei [2] = experiment: Parasitaemia (%) in tail blood smears of Plasmodium berghei infected ICR mice (Mus musculus) at 2 mg/kg/day after 4 days; type: functional
Procedure, shortened: (§2)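 P. berghei NK 65-infected ICR mice, five per group. Compounds in DMSO were given intraperitoneally once daily for four consecutive days from day 0, at 0.1–20 mg/kg/day. Five infected DMSO-dosed mice served as controls. On day 4, Giemsa-stained tail-blood thin films were read by microscopy, with 1 × 10⁴ erythrocytes counted per film, to give % parasitemia.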

[3] = The compound was tested for the dose required to cause 50% suppression of Plasmodium berghei growth in mice.; type: functional, Mus musculus
Procedure, shortened: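 Four-day suppressive test in ICR mice infected with P. berghei NK 65, five per group. DMSO solutions were injected intraperitoneally daily on days 0–3 at 0.1–20 mg/kg/day, against infected DMSO-dosed controls. Day-4 parasitemia came from Giemsa-stained tail-blood smears, 1 × 10⁴ erythrocytes per film. EC50 is the dose giving 50% suppression of parasite growth.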

[4] = The compound was tested for survival of the ICR mice (infected with Plasmodium berghei) as a symptom indicative of toxicity on day 4, at a dose of 20 mg/kg/day; type: functional, Mus musculus; procedure, shortened: as §1
[5] = The compound was tested for survival of the ICR mice (infected with Plasmodium berghei) as a symptom indicative of toxicity on day 4, at a dose of 2 mg/kg/day; type: functional, Mus musculus; procedure, shortened: as §1
[6] = The compound was tested for survival of the ICR mice (infected with Plasmodium berghei) as a symptom indicative of toxicity on day 4, at a dose of 1.0 mg/kg/day; type: functional, Mus musculus; procedure, shortened: as §1
[7] = The compound was tested for survival of the ICR mice (infected with Plasmodium berghei) as a symptom indicative of toxicity on day 4, at a dose of 10 mg/kg/day; type: functional, Mus musculus; procedure, shortened: as §1
Plasmodium berghei [8] = experiment: Parasitaemia (%) in tail blood smears from Plasmodium berghei infected ICR mice (Mus musculus) at 0.1-mg/kg/day for 4 days; type: functional; procedure, shortened: as §2
Plasmodium berghei [9] = experiment: Parasitaemia (%) in tail blood smears of Plasmodium berghei infected ICR mice (Mus musculus) at 10 mg/kg/day after 4 days; type: functional; procedure, shortened: as §2
[10] = The compound was tested for survival of the ICR mice (infected with Plasmodium berghei) as a symptom indicative of toxicity on day 4, at a dose of 0.5 mg/kg/day; type: functional, Mus musculus; procedure, shortened: as §1
Plasmodium berghei [11] = experiment: Parasitaemia (%) in tail blood smears of Plasmodium berghei infected ICR mice (Mus musculus) at 1.0 mg/kg/day after 4 days; type: functional; procedure, shortened: as §2
Plasmodium berghei [12] = experiment: Parasitaemia (%) in tail blood smears from Plasmodium berghei infected ICR mice (Mus musculus) at 0.5-mg/kg/day for 4 days; type: functional; procedure, shortened: as §2
Plasmodium berghei [13] = experiment: Parasitaemia (%) in tail blood smears of Plasmodium berghei infected ICR mice (Mus musculus) at 5 mg/kg/day after 4 days; type: functional; procedure, shortened: as §2
Plasmodium berghei [14] = experiment: Parasitaemia (%) in tail blood smears from Plasmodium berghei infected ICR mice (Mus musculus) after 4 days; type: functional; procedure, shortened: as §2
[15] = test system: KATO III stomach cancer cell line; experiment: The compound was tested for cytotoxicity against the growth of human gastric carcinoma cell line ( KATO III ).; type: functional, cell-based
Vero = experiment: The compound was tested for cytotoxicity against monkey kidney cell line ( Vero ).; type: functional, cell-based; details: Chlorocebus sabaeus
[16] = The compound was tested for survival of the ICR mice (infected with Plasmodium berghei) as a symptom indicative of toxicity on day 4, at a dose of 0.1 mg/kg/day; type: functional, Mus musculus; procedure, shortened: as §1
Plasmodium berghei [17] = experiment: Parasitaemia (%) in tail blood smears of Plasmodium berghei infected ICR mice (Mus musculus) at 0.5 mg/kg/day after 4 days; type: functional; procedure, shortened: as §2
Plasmodium berghei [18] = experiment: Parasitaemia (%) in tail blood smears from Plasmodium berghei infected ICR mice (Mus musculus) at 0.1 mg/kg/day for 4 days; type: functional; procedure, shortened: as §2
Plasmodium berghei [19] = experiment: Parasitaemia (%) in tail blood smears of Plasmodium berghei infected ICR mice (Mus musculus) at 20 mg/kg/day after 4 days; type: functional; procedure, shortened: as §2
Plasmodium berghei [20] = experiment: Percent parasitaemia in tail blood smears from Plasmodium berghei infected ICR mice (Mus musculus) at 0.5-mg/kg/day after 4 days; type: functional; procedure, shortened: as §2
[21] = The compound was tested for survival of the ICR mice (infected with Plasmodium berghei) as a symptom indicative of toxicity on day 4, at different doses 20 mg/kg/day; type: functional, Mus musculus; procedure, shortened: as §1

| SMILES | Survival [1] | IC50 (Plasmodium falciparum) [µM] | Parasitemia (Plasmodium berghei [2]) [%] | EC50 [3] [mg/kg/day] | Survival [4] | Survival [5] | Survival [6] | Survival [7] | Parasitemia (Plasmodium berghei [8]) [%] | Parasitemia (Plasmodium berghei [9]) [%] | Survival [10] | Parasitemia (Plasmodium berghei [11]) [%] | Parasitemia (Plasmodium berghei [13]) [%] | Parasitemia (Plasmodium berghei [14]) [%] | IC50 [15] [µM] | Survival [16] | also measured |
| --- | --- | --- | --- | --- | --- | --- | --- | --- | --- | --- | --- | --- | --- | --- | --- | --- | --- |
| C[C@@H](O)C1=C[C@@H](n2cnc3c(N)ncnc32)[C@H](O)[C@@H]1O | 5 | 0.1 | 5 | 1 | 2 | 5 | 5 | 5 | 21 | 2 | 5 | 10 | 2 | 21 | 1.1 | 5 | Parasitemia (Plasmodium berghei [12]): 21%; IC50 (Vero): > 1800 µM |
| CCN(CC)CCCC(C)Nc1ccnc2cc(Cl)ccc12 (stereo not given) [CHLOROQUINE] | 5 |  | 7 | 1.8 | 5 | 5 | 5 | 5 |  | 2 | 5 | 18 | 3 | 21 |  | 5 | Parasitemia (Plasmodium berghei [17]): 20%; Parasitemia (Plasmodium berghei [18]): 21%; Parasitemia (Plasmodium berghei [19]): 1% |
| Nc1ncnc2c1ncn2[C@@H]1C=C(CO)[C@@H](O)[C@H]1O [NEOPLANOCIN A] | 5 | 0.2 | 21 | > 5 |  | 5 | 5 | 0 | 20 |  | 5 | 21 | 12 | 21 | 0.22 | 5 | Parasitemia (Plasmodium berghei [20]): 21%; Survival [21]: 0 |
